The text below walks through data of ChEMBL document CHEMBL1145564, “Discovery of N-[(3R,5R)-1-azabicyclo[3.2.1]oct-3-yl]furo[2,3-c]pyridine-5-carboxamide as an agonist of the alpha7 nicotinic acetylcholine receptor: in vitro and in vivo activity” (Bioorg Med Chem Lett, 2008).

Data set [1] can be described thus: Metabolic stability in rat liver microsomes assessed as hepatic extraction ratio after 30 mins. Type of data set: ADME, Microsome. In a few lines:
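Rat liver microsome incubation; stability reported as fraction of compound remaining after 30 min relative to t0 concentration.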

The target of data set [2] is Neuronal acetylcholine receptor subunit alpha-7 (Homo sapiens, UniProt P36544). The data set is described as follows: Agonist activity at alpha7-5HT3 chimera expressed in human SH-EP1 cells by FLIPR assay. Type of data set: functional, cell-based.
Chain of Neuronal acetylcholine receptor subunit alpha-7 (Homo sapiens, UniProt P36544) (P36544 23-502 limits assumed): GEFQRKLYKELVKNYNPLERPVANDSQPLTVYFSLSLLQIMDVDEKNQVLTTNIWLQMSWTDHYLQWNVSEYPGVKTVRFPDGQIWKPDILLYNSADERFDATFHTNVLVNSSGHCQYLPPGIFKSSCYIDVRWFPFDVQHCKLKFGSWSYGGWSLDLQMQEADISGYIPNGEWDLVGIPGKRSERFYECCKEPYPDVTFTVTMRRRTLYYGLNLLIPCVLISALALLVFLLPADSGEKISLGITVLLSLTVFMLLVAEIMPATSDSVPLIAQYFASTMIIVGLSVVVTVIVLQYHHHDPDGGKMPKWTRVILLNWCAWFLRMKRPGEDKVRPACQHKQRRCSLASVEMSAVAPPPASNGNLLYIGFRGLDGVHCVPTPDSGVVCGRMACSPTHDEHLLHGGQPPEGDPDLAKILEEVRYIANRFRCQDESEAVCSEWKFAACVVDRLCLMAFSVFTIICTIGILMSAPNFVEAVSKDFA
Data set [3] is described as follows: Apparent permeability from apical to basolateral side in dog MDCK cells. Type of data set: ADME, cell-based, Canis lupus familiaris. The gist of the method:
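MDCK monolayer permeability measured apical to basolateral, expressed as Papp (x10^-6 cm/s).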

Data set [4] has as its system Rattus norvegicus. As to the kind of experiment: Volume of distribution at steady state in Sprague-Dawley rat at 5 mg/kg, po. Type of data set: ADME, organism-based. Set-up: dose 5 mg/kg, route oral. As to conditions: in vivo. The gist of the method: (§1)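 Sprague-Dawley rats given a single 5.0 mg/kg oral dose; pharmacokinetic parameters derived from plasma.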
In data set [5] the target is T1, 5-hydroxytryptamine receptor 3A (Rattus norvegicus, UniProt P35563).
T1 sequence (P35563 whole entry): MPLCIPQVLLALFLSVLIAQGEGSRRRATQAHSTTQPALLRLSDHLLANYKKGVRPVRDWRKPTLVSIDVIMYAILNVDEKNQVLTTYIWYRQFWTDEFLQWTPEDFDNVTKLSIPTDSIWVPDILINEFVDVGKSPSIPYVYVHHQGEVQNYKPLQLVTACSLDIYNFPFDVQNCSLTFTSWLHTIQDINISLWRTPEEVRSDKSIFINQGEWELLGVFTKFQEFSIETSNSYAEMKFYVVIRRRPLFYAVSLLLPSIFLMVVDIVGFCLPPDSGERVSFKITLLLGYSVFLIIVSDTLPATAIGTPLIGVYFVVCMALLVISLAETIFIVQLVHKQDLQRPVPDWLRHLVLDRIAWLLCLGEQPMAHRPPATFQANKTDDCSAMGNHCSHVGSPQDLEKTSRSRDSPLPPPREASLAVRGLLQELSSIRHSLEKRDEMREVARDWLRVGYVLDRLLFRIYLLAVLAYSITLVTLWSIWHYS
The data set is described as follows: Binding affinity to rat 5HT3 receptor.

Data set [6] can be described thus: Ratio of drug level in brain to plasma in mouse at 10 mg/kg after 5 mins. The data set is classed as ADME, organism-based. Set-up: dose 10 mg/kg. The gist of the method: (§2)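 Mouse brain uptake: brain and plasma concentrations after a 10 mg/kg dose, ratio taken at 5 and 60 min.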
Data set [7] deals with Plasma. As to the kind of experiment: Fraction unbound in human plasma at 0.100 ug/mL. The data set is classed as ADME, cell-free. In a few lines:
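Human plasma protein binding as fraction unbound, measured at drug concentration 0.100 µg/mL.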

Data set [8] in a line: Half life in Sprague-Dawley rat at 5 mg/kg, po. Type of data set: ADME, organism-based. Also noted: dose 5 mg/kg, route oral. As to conditions: in vivo. In a few lines: as §1
The target of data set [9] is Neuronal acetylcholine receptor subunit alpha-7 (Rattus norvegicus, UniProt Q05941). The data set is described as follows: Displacement of [3H]MLA from alpha-7 nACh receptor in rat brain. The data set is classed as tissue-based. The gist of the method:
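Rat brain homogenate binding with [3H]MLA; individual Ki values, mean ± SEM reported when more than 3 measurements.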

In data set [10] the target is Neuronal acetylcholine receptor; alpha4/beta2 (Rattus norvegicus) (UniProt P09483+P12390). As to the kind of experiment: Displacement of [3H][…] from alpha-4-beta-2 nACh receptor in rat brain at 1 uM. Type of data set: tissue-based. In a few lines:
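Rat brain homogenate binding using [3H][…]; percent block at 1 µM.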

Data set [11] has as its system Rattus norvegicus. The data set is described as follows: Reversal of amphetamine-induced auditory gating deficit in iv dosed rat auditory sensory gating model. Particulars: read-out: MED.
Data set [12] can be described thus: Cmax in dog ECG model. The data set is classed as ADME, organism-based, Canis lupus familiaris. Particulars: in vivo. In a few lines: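 Acute dog ECG cardiovascular safety study; no-observable-adverse-effect dose set, with Cmax measured at that dose.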
Data set [13] concerns the target T2, Muscarinic acetylcholine receptor M1 (Homo sapiens) (UniProt P11229).
T2 sequence (whole entry): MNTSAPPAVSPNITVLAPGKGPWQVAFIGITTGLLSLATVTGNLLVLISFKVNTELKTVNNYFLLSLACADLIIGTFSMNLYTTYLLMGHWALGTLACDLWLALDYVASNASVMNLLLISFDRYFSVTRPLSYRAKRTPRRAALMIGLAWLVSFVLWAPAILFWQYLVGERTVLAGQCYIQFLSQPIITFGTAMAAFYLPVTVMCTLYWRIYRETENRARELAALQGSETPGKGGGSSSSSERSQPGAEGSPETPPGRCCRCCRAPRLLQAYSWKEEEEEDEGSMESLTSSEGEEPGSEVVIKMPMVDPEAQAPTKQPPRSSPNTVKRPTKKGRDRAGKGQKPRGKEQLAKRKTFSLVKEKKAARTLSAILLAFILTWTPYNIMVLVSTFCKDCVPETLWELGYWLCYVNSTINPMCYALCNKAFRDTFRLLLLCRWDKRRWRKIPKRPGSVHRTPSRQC
The data set is described as follows: Displacement of [3H]pirenzepine from human muscarinic M1 receptor expressed in CHO cells at 10 uM. The data set is classed as cell-based. In a few lines:
(§3)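 Human muscarinic receptors in transfected CHO cells; radioligands [3H]pirenzepine (M1), [3H]AF-DX 384 (M2), [3H]DAMP (M3); percent block at 10 µM.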

For data set [14], the target named is T3, Muscarinic acetylcholine receptor M2 (Homo sapiens) (UniProt P08172).
T3 sequence (whole entry): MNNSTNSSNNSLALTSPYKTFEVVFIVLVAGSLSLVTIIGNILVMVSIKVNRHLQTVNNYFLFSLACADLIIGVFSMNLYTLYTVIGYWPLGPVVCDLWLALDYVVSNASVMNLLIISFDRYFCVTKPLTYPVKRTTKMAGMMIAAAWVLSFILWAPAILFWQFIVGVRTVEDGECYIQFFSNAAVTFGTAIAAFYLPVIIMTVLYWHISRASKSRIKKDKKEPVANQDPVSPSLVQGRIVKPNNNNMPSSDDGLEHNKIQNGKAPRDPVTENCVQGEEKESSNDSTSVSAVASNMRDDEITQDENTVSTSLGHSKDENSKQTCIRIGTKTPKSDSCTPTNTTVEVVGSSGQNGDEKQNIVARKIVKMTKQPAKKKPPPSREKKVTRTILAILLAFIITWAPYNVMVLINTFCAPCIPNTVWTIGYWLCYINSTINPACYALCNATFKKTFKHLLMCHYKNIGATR
As to the kind of experiment: Displacement of [3H]AF-DX384 from human muscarinic M2 receptor expressed in CHO cells at 10 uM. The data set is classed as cell-based. The gist of the method: as §3

The target of data set [15] is Muscarinic acetylcholine receptor M3 (Homo sapiens) (UniProt P20309). As to the kind of experiment: Displacement of [3H]DAMP from human muscarinic M3 receptor expressed in CHO cells at 10 uM. The data set is classed as cell-based. In a few lines:
as §3

The nature of data set [16]: Ratio of drug level in brain to plasma in mouse at 10 mg/kg after 60 min. Type of data set: ADME, organism-based. Set-up: dose 10 mg/kg. The gist of the method: as §2
The nature of data set [17]: Clearance in Sprague-Dawley rat at 5 mg/kg, po. The data set is classed as ADME, organism-based. Set-up: dose 5 mg/kg, route oral. As to conditions: in vivo. In a few lines:
as §1

A short description of data set [18]: Metabolic stability in human liver microsomes assessed as half life. Type of data set: ADME, Microsome.

Each structure is given as a SMILES string.

Chain of Neuronal acetylcholine receptor subunit alpha-7 (Rattus norvegicus, UniProt Q05941) (Q05941 whole entry): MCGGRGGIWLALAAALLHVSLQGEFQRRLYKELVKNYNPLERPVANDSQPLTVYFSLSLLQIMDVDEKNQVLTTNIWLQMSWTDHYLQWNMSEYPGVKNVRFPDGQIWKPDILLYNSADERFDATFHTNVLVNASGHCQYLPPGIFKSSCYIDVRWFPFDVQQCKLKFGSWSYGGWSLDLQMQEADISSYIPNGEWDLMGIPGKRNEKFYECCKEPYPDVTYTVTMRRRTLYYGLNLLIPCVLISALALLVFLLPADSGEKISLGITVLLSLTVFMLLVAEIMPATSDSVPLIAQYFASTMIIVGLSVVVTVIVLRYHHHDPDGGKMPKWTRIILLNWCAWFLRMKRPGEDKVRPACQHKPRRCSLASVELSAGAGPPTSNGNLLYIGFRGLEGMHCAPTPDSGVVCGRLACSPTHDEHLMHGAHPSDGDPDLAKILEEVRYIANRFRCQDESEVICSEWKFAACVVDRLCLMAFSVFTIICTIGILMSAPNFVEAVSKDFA
Chain of Muscarinic acetylcholine receptor M3 (Homo sapiens) (P20309 whole entry, looked up): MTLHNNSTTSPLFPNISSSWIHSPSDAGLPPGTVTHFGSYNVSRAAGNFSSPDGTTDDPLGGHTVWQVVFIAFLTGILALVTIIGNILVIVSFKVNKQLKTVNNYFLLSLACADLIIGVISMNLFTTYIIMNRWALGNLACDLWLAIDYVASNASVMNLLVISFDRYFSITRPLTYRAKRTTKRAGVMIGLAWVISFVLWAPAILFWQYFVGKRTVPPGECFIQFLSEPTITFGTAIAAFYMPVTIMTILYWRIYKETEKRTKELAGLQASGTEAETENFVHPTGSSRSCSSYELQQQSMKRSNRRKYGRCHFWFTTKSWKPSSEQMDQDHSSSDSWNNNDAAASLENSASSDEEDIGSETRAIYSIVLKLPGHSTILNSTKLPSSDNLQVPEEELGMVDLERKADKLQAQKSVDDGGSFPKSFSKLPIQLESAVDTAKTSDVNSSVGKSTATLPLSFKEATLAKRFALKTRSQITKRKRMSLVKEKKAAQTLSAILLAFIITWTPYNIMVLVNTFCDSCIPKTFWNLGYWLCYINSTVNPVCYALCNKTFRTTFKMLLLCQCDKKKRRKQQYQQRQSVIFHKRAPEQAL

For `O=C(N[C@@H]1C[C@H]2CCN(C2)C1)c1ccc(Cl)cc1`, the hepatic extraction ratio at 0.5 h in data set [1] was 0.37. Besides, in [2], the EC50 is 190 nM.
As to `O=C(N[C@H]1CN2CCC1CC2)c1cc2ccoc2cn1` [PHA-543613], the apical-to-basolateral permeability (Papp A→B) in [3] was 34 ×10⁻⁶ cm/s. In addition, the Vdss in data set [4] was determined as 1.8 L/kg. For the same compound, the values for the inhibition constant (Ki) in [5] and in data set [9] were 630 nM and 9 nM, respectively. Moreover, in data set [6], the Kp at 5 min came to 1.5. In addition, the free fraction (fraction unbound) in data set [7] was 0.83. Besides, the results for the half-life in data set [8] and in [18] were 36 min and more than 120 min, respectively. For the same compound, the Activity is 13% in data set [10], 16% in [13], 23% in [14] and 33% in data set [15]. In addition, in [11], the minimal effective dose was 0.24 mg/kg. The concentration in [12] peaked (Cmax) at 3.8 µM. Besides, the Kp at 1 h in data set [16] stood at 1.5. Moreover, in data set [17], the apparent clearance (CL/F) is 33 mL/min/kg.
Turning to `O=C(N[C@@H]1C[C@H]2CCN(C2)C1)c1ccc2ncsc2c1`, in data set [3], the Papp A→B stood at 0.2 ×10⁻⁶ cm/s. Also, the Kp at 5 min in [6] worked out at 0.02. In data set [1], the hepatic extraction ratio at 0.5 h is less than 0.27. This compound showed a Ki in data set [9] of 21 nM. The midpoint of the response in [2], the EC50, lay at 182 nM. In addition, the Kp at 1 h in [16] is 0.33.
Consider `O=C(N[C@H]1CN2CCC1CC2)c1ccc(Cl)cc1` [PNU-282987], for which the hepatic extraction ratio at 0.5 h in data set [1] is less than 0.27. The compound also returned a concentration giving a half-maximal response (EC50) in data set [2] of 128 nM.
